Shown are actives, neighbours in structure and some others; about 2.5% of the full set was active somewhere.
SENP1 FRET inh: inhibitors of human SENP1 SUMO protease catalytic domain; Q9P0U3; recombinant SENP1 catalytic domain, CyPet-SUMO1-YPet FRET cleavage; inhibition, % at 10 µM; 0.21% of 360,000 active;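 active means inhibition at least 30% at 10 µM, raw YFP signal under a set limit, fluorescence ratio 0.5 to 1.5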;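 further: 0% = enzyme with DMSO and 100% = no enzyme wells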
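Assay system – human recombinant His6-tagged SENP1 catalytic domain enzyme · Input – SENP1 enzyme, 20 pM final · Buffer or medium – Tris pH 8 buffer plus EDTA, NaCl, BME, BSA, NP40, catalase · Schedule – 50 min reaction at room temperature · Technique – FRET read of cyan and yellow fluorescence · Control set – no-enzyme wells low, DMSO-plus-enzyme wells high control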
SENP8 block-1: blocks the human protease SENP8. purified SENP8, Z-RLRGG-aminoluciferin cleavage, luminescence. inhibition, % at 10 µM. 1.2% of 330,000 active. AID 2540; in the data active means inhibition above about 50%
SENP8 block-2: blocks human SENP8 cleavage of Nedd8 substrate; Q96LD8; inhibition, % at 20 µM; recombinant SENP8, Nedd8 substrate fluorescence; 0.64% of 360,000 active; in the data active means inhibition mostly above about 40%, no sharp cut-off; inactive means mostly below about 27%
SENP7 block: blocks the human protease SENP7 | Q9BQF6 | recombinant SENP7, Z-RLRGG-aminoluciferin luminescence, 40 min | inhibition, % at 5 µM | 1.5% of 330,000 active | AID 434973;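 active means inhibition above about 50% at the single test dose, limit read from the data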;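 further: plate controls were DMSO with enzyme for no effect and no enzyme buffer wells for full effect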
SENP6 block: inhibitors of human SENP6 protease. inhibition, % at 10 µM. 1.8% of 330,000 active. Recombinant SENP6 catalytic domain, aminoluciferin luminescence;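 active means inhibition above about 50% at the single tested dose, limit read from the data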;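 further: plate controls were DMSO wells with enzyme for no effect and DMSO wells lacking enzyme for full effect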
Target sequence (Q9GZR1 628-1112 limits assumed): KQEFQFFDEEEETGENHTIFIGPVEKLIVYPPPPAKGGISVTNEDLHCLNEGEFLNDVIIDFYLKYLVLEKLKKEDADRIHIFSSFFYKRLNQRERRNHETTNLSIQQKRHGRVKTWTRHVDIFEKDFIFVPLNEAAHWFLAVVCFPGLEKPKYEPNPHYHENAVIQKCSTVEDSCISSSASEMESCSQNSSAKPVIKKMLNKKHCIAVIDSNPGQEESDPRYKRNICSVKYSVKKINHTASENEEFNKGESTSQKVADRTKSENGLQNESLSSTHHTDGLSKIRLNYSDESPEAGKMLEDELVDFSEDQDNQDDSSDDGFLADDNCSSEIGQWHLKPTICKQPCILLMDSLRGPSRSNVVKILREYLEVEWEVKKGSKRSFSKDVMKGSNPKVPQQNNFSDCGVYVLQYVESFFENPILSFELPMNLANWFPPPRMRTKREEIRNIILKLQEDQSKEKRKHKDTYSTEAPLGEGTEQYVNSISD
SENP8 confirm: confirmation of human SENP8 protease inhibitors | shares compounds with SENP7 block | AID 488912 | 40% of 6,200 active | Recombinant SENP8, Z-RLRGG-aminoluciferin luminescence, 60 min | inhibition, % at 12.5 µM;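 active means mean inhibition across replicates above about 50%, limit read from the data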
SENP6 confirm: confirmation of human SENP6 protease inhibitors; recombinant SENP6, Z-RLRGG-aminoluciferin luminescence; inhibition, % at 12.5 µM; shares compounds with SENP7 block; 58% of 6,200 active
SENP7 conf: human SENP7 inhibition, confirmed | 69% of 6,200 active | shares compounds with SENP7 block | recombinant SENP7, Z-RLRGG-aminoluciferin luminescence, 40 min | inhibition, % at 12.5 µM
Casp3 SENP sel: selectivity test for SENP inhibitors: human caspase-3 inhibition; inhibition, % at 12.5 µM; purified caspase-3, Z-DEVD-aminoluciferin luminescence, 60 min; shares compounds with SENP7 block; 60% of 6,200 active; AID 488918;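 active means mean inhibition above about 50%, limit read from the data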;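 further: plate controls were enzyme with DMSO for no effect and wells without caspase-3 for full effect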
Target sequence (P42574 28-227 limits assumed): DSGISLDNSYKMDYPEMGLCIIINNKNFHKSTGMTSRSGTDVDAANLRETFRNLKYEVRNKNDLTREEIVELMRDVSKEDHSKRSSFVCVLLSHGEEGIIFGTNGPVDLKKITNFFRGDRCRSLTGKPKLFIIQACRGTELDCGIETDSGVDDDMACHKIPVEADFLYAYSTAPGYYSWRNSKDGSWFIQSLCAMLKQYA
Luc interf: counter-screen for SENP inhibitors: luminescence interference. AID 488919. Pre-incubated SENP8/Z-RLRGG-aminoluciferin, luciferase luminescence interference. shares compounds with SENP7 block. inhibition, % at 12.5 µM. 39% of 6,200 active;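 active means mean inhibition above about 50% when retested at one dose, limit read from the data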;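 further: plate controls were DMSO wells with completed reaction for no effect and substrate without enzyme for full effect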
Starred values were filed as active, the others as inactive.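 How the source made its calls, unless noted: active means mean inhibition above about 50% in the one-dose retest (limit read from the data); inactive means the rest.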

CCCCN(C)C(=O)c1cc2cc3ccc(OC)cc3nc2o1 was read as SENP1 FRET inh -0.4, SENP8 block-1 64.8*, SENP8 block-2 -286.6, SENP7 block 76.1*, SENP6 block 79.5*, SENP8 confirm 72.2*, SENP6 confirm 70.6*, SENP7 conf 92.2*, Casp3 SENP sel 85.0* and Luc interf 24.4.
`c1ccc(-c2cc(-c3ccccc3)on2)cc1` gave SENP1 FRET inh 0.5, SENP8 block-1 87.4*, SENP8 block-2 32.3, SENP7 block 97.6*, SENP6 block -9.6, SENP8 confirm 5.1, SENP6 confirm 84.9*, SENP7 conf 48.2, Casp3 SENP sel 56.5* and Luc interf 45.3.
CCOc1ccc2[nH]c(=O)c(CN(CCO)C(=O)c3ccc(F)cc3)cc2c1 was read as SENP1 FRET inh 0.5, SENP8 block-1 -1.6, SENP8 block-2 -496.2, SENP7 block -2.1 and SENP6 block 4.5.
CCCCc1ccc(-c2nn[nH]n2)nc1 was read as SENP1 FRET inh 3.1 and SENP8 block-2 16.9.
Screening O=[N+]([O-])c1ccccc1N/N=C/c1ccc2c(c1)OCO2 returned SENP1 FRET inh 2.4, SENP8 block-1 82.1*, SENP8 block-2 26.4, SENP7 block 96.4*, SENP6 block 33.8, SENP8 confirm 13.9, SENP6 confirm 16.3, SENP7 conf 13.5, Casp3 SENP sel 24.8 and Luc interf 3.8.
Screening N/C(=N\OC(=O)c1cc(Cl)ccc1Cl)c1cccnc1 returned SENP1 FRET inh 3.7, SENP8 block-1 -10.4, SENP8 block-2 19.2, SENP7 block -0.5 and SENP6 block -13.8.
CCCC(=O)Nc1nc2ccc(OC)cc2s1 was read as SENP1 FRET inh 1.2, SENP8 block-1 1.8, SENP8 block-2 9.3, SENP7 block 2.3 and SENP6 block -5.5.
O=c1[nH]c(N/N=C\c2ccc3c(c2)OCO3)nc2ccccc12 was read as SENP1 FRET inh -105.3, SENP8 block-1 15.4, SENP8 block-2 -386.6, SENP7 block 47.7, SENP6 block 56.1*, SENP8 confirm 27.8, SENP6 confirm 44.3, SENP7 conf 40.7, Casp3 SENP sel 60.2* and Luc interf 3.8.
For C=C1SC(Nc2c(C)cc(C)cc2C)=NC12CCCCC2 the results were SENP1 FRET inh 4.0, SENP8 block-1 -5.5, SENP8 block-2 -0.7, SENP7 block -3.3 and SENP6 block -21.2.
For Cc1cc(F)ccc1-c1cc(C(=O)NC2CCCCC2)[nH]n1 the results were SENP1 FRET inh 3.0 and SENP8 block-2 -2.5.
For CC(C)(C)c1ccc(NC(=O)c2ccsc2)cc1 the results were SENP1 FRET inh 3.3, SENP8 block-1 82.5*, SENP8 block-2 20.6, SENP7 block 82.0*, SENP6 block 86.3*, SENP8 confirm 85.7*, SENP6 confirm 85.2*, SENP7 conf 97.7*, Casp3 SENP sel 77.5* and Luc interf 28.7.
For C#Cc1ccc2c(c1)COc1c3ccccc3nn1-2 the results were SENP1 FRET inh 4.1, SENP8 block-1 93.0*, SENP8 block-2 -1.9, SENP7 block 71.5*, SENP6 block 95.6*, SENP8 confirm 76.2*, SENP6 confirm 96.3*, SENP7 conf 101.2*, Casp3 SENP sel 91.7* and Luc interf 51.9*.
`Cc1oc(C(=O)O)cc1COc1cccc2ccccc12` gave SENP1 FRET inh 0.0, SENP8 block-1 -5.8, SENP8 block-2 5.6, SENP7 block -4.2 and SENP6 block -0.5.
c1cncc(-c2nc3cc4ccccc4cc3[nH]2)c1 was read as SENP1 FRET inh -13.6, SENP8 block-1 89.2*, SENP8 block-2 -262.6, SENP7 block 0.9, SENP6 block 89.8*, SENP8 confirm 86.7*, SENP6 confirm 89.3*, SENP7 conf 100.1*, Casp3 SENP sel 88.5* and Luc interf 61.7*.
COc1ccc(N2C(=O)CCC(C(=O)N3CCN(c4ccccn4)CC3)C2c2ccc(F)cc2)cc1 (stereo not given) was read as SENP1 FRET inh 1.9, SENP8 block-1 -7.3, SENP8 block-2 -3.3, SENP7 block -5.0 and SENP6 block -15.1.
COc1ccccc1C(=O)Nc1ccc2ccccc2c1 was read as SENP1 FRET inh -0.5, SENP8 block-1 36.2, SENP8 block-2 4.0, SENP7 block 35.7 and SENP6 block 50.0.
Screening Cc1nc(NC(=O)c2ccccc2)sc1-c1csc(NCc2ccccc2)n1 returned SENP1 FRET inh -20.1, SENP8 block-1 63.5*, SENP8 block-2 -77.1, SENP7 block 75.2*, SENP6 block 80.0*, SENP8 confirm -7.0, SENP6 confirm -5.3, SENP7 conf -5.1, Casp3 SENP sel 20.8 and Luc interf 11.9.
Screening Cc1cc(C)c2c(N)c(C(=O)Nc3ncc(C)s3)sc2n1 returned SENP1 FRET inh -20.2, SENP8 block-1 71.7*, SENP8 block-2 inactive, SENP7 block 25.7, SENP6 block 87.3*, SENP8 confirm -25.0, SENP6 confirm 86.0*, SENP7 conf 99.3*, Casp3 SENP sel 91.5* and Luc interf -2.1.
For Cc1cc(O)c(/C=N/Nc2ccccc2Cl)c(=O)o1 the results were SENP1 FRET inh 7.1, SENP8 block-1 73.7*, SENP8 block-2 -105.8, SENP7 block 40.5, SENP6 block 84.3*, SENP8 confirm 72.2*, SENP6 confirm 67.6*, SENP7 conf 86.6*, Casp3 SENP sel 88.4* and Luc interf 63.3*.
`CC(=NOC(=O)C1CCCCC1)c1nccs1` gave SENP1 FRET inh 8.0 and SENP8 block-2 9.0.
CCN(CC)C(=O)c1cccc(NC(=O)C2CCN(C(=O)c3cccs3)CC2)c1 was read as SENP1 FRET inh 3.9, SENP8 block-1 -1.2, SENP8 block-2 17.0, SENP7 block 0.1 and SENP6 block 6.7.
`N#Cc1c(NC(=O)/C=C/c2ccco2)sc2c1CCCC2` gave SENP1 FRET inh -7.1 and SENP8 block-2 -120.8.

Compound activity deposited in PubChem by Sanford-Burnham Center for Chemical Genomics.
